According to ChEMBL document CHEMBL5154695, “Design, synthesis and biological evaluation of P2-modified proline analogues targeting the HtrA serine protease in Chlamydia” (Eur J Med Chem, 2022):
Activity calls are given as the source filed them.

Assays:
[1] = target: T1, Probable periplasmic serine endoprotease DegP-like (Chlamydia trachomatis, UniProt P18584); experiment: Inhibition of recombinant Chlamydia trachomatis HtrA serine protease using MeOCoum-ENLHLPLPI1F-D as substrate measured after 30 mins
T1 sequence (P18584 whole entry): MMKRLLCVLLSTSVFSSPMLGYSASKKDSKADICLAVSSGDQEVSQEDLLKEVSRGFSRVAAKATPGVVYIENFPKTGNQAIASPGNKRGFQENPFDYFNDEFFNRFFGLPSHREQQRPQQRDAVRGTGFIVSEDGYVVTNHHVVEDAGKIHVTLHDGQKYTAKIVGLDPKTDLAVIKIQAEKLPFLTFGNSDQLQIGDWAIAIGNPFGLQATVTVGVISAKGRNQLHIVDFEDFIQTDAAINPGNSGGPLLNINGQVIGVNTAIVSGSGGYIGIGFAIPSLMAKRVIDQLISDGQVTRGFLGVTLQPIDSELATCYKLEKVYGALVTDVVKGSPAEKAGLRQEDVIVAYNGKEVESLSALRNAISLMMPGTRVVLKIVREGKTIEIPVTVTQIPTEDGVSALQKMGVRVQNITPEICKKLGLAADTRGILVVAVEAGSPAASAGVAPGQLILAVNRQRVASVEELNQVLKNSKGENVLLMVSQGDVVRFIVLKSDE

[2] = test system: HEp-2; experiment: Cytotoxicity against human HEp-2 cells assessed as reduction in cell viability measured after 24 hrs by MTS assay; format: toxicity, cell-based; details: hep-2, 24 h
Outline: (§1)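 HEp-2 cells plated at 5000/well, treated 24 h after plating with 25 or 100 µM inhibitor, 1% v/v DMSO or medium alone, triplicate; after 24 h exposure, MTS/PMS added for 4 h and A490 read; viability expressed relative to DMSO control; mean ± SEM, n = 3.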

[3] = test system: HEp-2; experiment: Cytotoxicity against human HEp-2 cells assessed as loss of cell integrity by measuring cytosolic LDH release at 25 to 100 uM […] by LDH assay; format: toxicity, cell-based; details: hep-2, 100 µM, dose 25-100 µM
Outline: (§2)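 HEp-2 cells at 5000/well, dosed 24 h after plating with 25 or 100 µM, 1% v/v DMSO or medium, triplicate; after 8 h treatment supernatant taken, incubated 30 min with CytoTox reagent then stop solution, A490 read; maximum release from untreated cells lysed with 0.8% v/v Triton X-100 45 min before harvest; extracellular LDH as % of maximum; n = 3.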

[4] = test system: Chlamydia pecorum; experiment: Antibacterial activity against Chlamydia pecorum MC/MarsBar infected in human HEp-2 cells assessed as reduction in bacterial titre at 25 uM administered at 16 hrs post infection and measured 44 hrs post infection; format: functional, organism-based; details: time 28.0 hrs
[5] = test system: HEp-2; experiment: Cytotoxicity against human HEp-2 cells assessed as reduction in cell viability by measuring MTS reduction at 25 uM measured after 24 hrs by MTS assay relative to control; format: toxicity, cell-based; details: hep-2, 24 h; outline: as §1
[6] = test system: Chlamydia trachomatis; experiment: Antibacterial activity against Chlamydia trachomatis D/UW-3/Cx infected in human HEp-2 cells assessed as reduction in bacterial titer below threshold at 50 uM administered at 16 hrs post infection and measured 44 hrs post infection; format: functional, organism-based; details: time 28.0 hrs
Outline: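 C. trachomatis D (D/UW-3/Cx) in monolayers seeded 20,000 cells/well 24 h before infection; synchronised at 500 × g, 28 °C, 30 min; treated at 16 h PI (25, 50, 100 µM, triplicate) beside 1% v/v DMSO and media controls; harvested 44 h PI, passaged onto fresh monolayers, fixed, stained; IFU/mL compared against limit of detection.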

[7] = Cytotoxicity against human HEp-2 cells assessed as cell viability at 25 to 100 uM measured after 24 hrs by MTS assay relative to control; format: toxicity, cell-based; details: dose 25-100 µM, read-out: Activity; outline: as §1
[8] = test system: HEp-2; experiment: Cytotoxicity against human HEp-2 cells assessed as loss of cell integrity by measuring cytosolic LDH release at 25 to 100 uM […] by LDH assay relative to control; format: toxicity, cell-based; details: hep-2, 100 µM, dose 25-100 µM; outline: as §2
[9] = target: T2, Probable periplasmic serine endoprotease DegP-like (Chlamydia trachomatis) (UniProt P18584); experiment: Potency index, ratio of JO146 IC50 to test compound IC50 for inhibition of recombinant Chlamydia trachomatis HtrA serine protease using MeOCoum-ENLHLPLPI1F-D as substrate measured after 30 mins
T2 sequence (whole entry): T1 sequence (P18584 whole entry)

[10] = test system: Chlamydia trachomatis; experiment: Antibacterial activity against Chlamydia trachomatis D/UW-3/Cx infected in human HEp-2 cells assessed as reduction in bacterial titer at 25 to 100 uM administered at 16 hrs post infection and measured 44 hrs post infection; format: functional, organism-based; details: dose 25-100 µM, time 28.0 hrs
[11] = test system: Chlamydia pecorum; experiment: Antibacterial activity against Chlamydia pecorum MC/MarsBar infected in human HEp-2 cells assessed as reduction in bacterial titre at 25 to 100 uM administered at 16 hrs post infection and measured 44 hrs post infection; format: functional, organism-based; details: dose 25-100 µM, time 28.0 hrs
[12] = Cytotoxicity against human HEp-2 cells assessed as cell viability at 100 uM measured after 24 hrs by MTS assay relative to control; format: toxicity, cell-based; details: read-out: Activity; outline: as §1
[13] = test system: HEp-2; experiment: Cytotoxicity against human HEp-2 cells assessed as loss of cell integrity by measuring cytosolic LDH release at 100 uM […] by LDH assay; format: toxicity, cell-based; details: hep-2, 100 µM; outline: as §2

| Compound | IC50 [1] [µM] | Activity [2] | Activity [3] | Activity [5] [%] | also measured |
| --- | --- | --- | --- | --- | --- |
| CC(C)C(NC(=O)[C@@H]1C[C@H](n2nnc(O)c2O)CN1C(=O)[C@@H](NC(=O)OC(C)(C)C)C(C)(C)C)P(=O)(Oc1ccccc1)Oc1ccccc1 (mixture of isomers) | 23 | Non-Toxic | – | – | – |
| CC(C)C(NC(=O)[C@@H]1C[C@@H](n2nnc(O)c2O)CN1C(=O)[C@@H](NC(=O)OC(C)(C)C)C(C)(C)C)P(=O)(Oc1ccccc1)Oc1ccccc1 (mixture of isomers) | – | Non-Toxic | – | – | – |
| CC(=O)O[C@@H]1C[C@@H](C(=O)NC(C(C)C)P(=O)(Oc2ccccc2)Oc2ccccc2)N(C(=O)[C@@H](NC(=O)OC(C)(C)C)C(C)(C)C)C1 (mixture of isomers) | 3.86 | – | Non-Toxic | < 30 | Activity [4]: Active; Activity [6]: Active |
| CC(C)C(NC(=O)[C@@H]1C[C@@H](C2CCCCC2)CN1C(=O)[C@@H](NC(=O)OC(C)(C)C)C(C)(C)C)P(=O)(Oc1ccccc1)Oc1ccccc1 (mixture of isomers) | 163 | – | – | – | Activity [4]: Active; Activity [6]: Active; viability at 24 h, up to 100 µM [7]: 10%; Activity [8]: 80% |
| CC(C)C(NC(=O)[C@@H]1CCCN1C(=O)[C@@H](NC(=O)OC(C)(C)C)C(C)(C)C)P(=O)(Oc1ccccc1)Oc1ccccc1 (some centres not stated) | 15.9 | – | – | – | Ratio IC50 [9]: 1.38 |
| CC(C)C(NC(=O)[C@@H]1C[C@@H](n2cc(C(C)(C)O)nn2)CN1C(=O)[C@@H](NC(=O)OC(C)(C)C)C(C)(C)C)P(=O)(Oc1ccccc1)Oc1ccccc1 (mixture of isomers) | 71.6 | Non-Toxic | – | – | – |
| CC(C)C(NC(=O)[C@@H]1C[C@@H](n2cc(C(N)=O)nn2)CN1C(=O)[C@@H](NC(=O)OC(C)(C)C)C(C)(C)C)P(=O)(Oc1ccccc1)Oc1ccccc1 (mixture of isomers) | – | Non-Toxic | – | – | – |
| CC(C)C(NC(=O)[C@@H]1C[C@@H](n2nncc2C(C)(C)O)CN1C(=O)[C@@H](NC(=O)OC(C)(C)C)C(C)(C)C)P(=O)(Oc1ccccc1)Oc1ccccc1 (mixture of isomers) | 95.7 | Non-Toxic | – | – | Activity [10]: Active |
| CC(C)C(NC(=O)[C@@H]1C[C@@H](OC(=O)CCN)CN1C(=O)[C@@H](NC(=O)OC(C)(C)C)C(C)(C)C)P(=O)(Oc1ccccc1)Oc1ccccc1 (mixture of isomers) | 15.3 | – | Non-Toxic | < 30 | – |
| CC(C)C(NC(=O)[C@@H]1C[C@@H](c2ccccc2)CN1C(=O)[C@@H](NC(=O)OC(C)(C)C)C(C)(C)C)P(=O)(Oc1ccccc1)Oc1ccccc1 (mixture of isomers) | 59.5 | – | Non-Toxic | < 30 | Activity [4]: Active; Activity [6]: Active |
| CC(C)C(NC(=O)[C@@H]1C[C@@H](n2cc(CO)nn2)CN1C(=O)[C@@H](NC(=O)OC(C)(C)C)C(C)(C)C)P(=O)(Oc1ccccc1)Oc1ccccc1 (mixture of isomers) | 79.7 | Non-Toxic | – | – | Activity [10]: Active |
| CC(C)C(NC(=O)[C@@H]1C[C@@H](OC(=O)CN)CN1C(=O)[C@@H](NC(=O)OC(C)(C)C)C(C)(C)C)P(=O)(Oc1ccccc1)Oc1ccccc1 (mixture of isomers) | 13.9 | – | Non-Toxic | < 30 | – |
| CC(C)C(NC(=O)[C@@H]1CCCN1C(=O)[C@@H](NC(=O)OC(C)(C)C)C(C)C)P(=O)(Oc1ccccc1)Oc1ccccc1 (some centres not stated) | 21.9 | – | – | – | – |
| CC(C)C(NC(=O)[C@@H]1C[C@H](O)CN1C(=O)[C@@H](NC(=O)OC(C)(C)C)C(C)(C)C)P(=O)(Oc1ccccc1)Oc1ccccc1 (mixture of isomers) | 48.7 | – | Non-Toxic | < 30 | – |
| CC(C)C(NC(=O)[C@@H]1C[C@H](n2cc(CO)nn2)CN1C(=O)[C@@H](NC(=O)OC(C)(C)C)C(C)(C)C)P(=O)(Oc1ccccc1)Oc1ccccc1 (mixture of isomers) | – | Non-Toxic | – | – | – |
| CC(C)C(NC(=O)[C@@H]1C[C@H](n2nncc2C(C)(C)O)CN1C(=O)[C@@H](NC(=O)OC(C)(C)C)C(C)(C)C)P(=O)(Oc1ccccc1)Oc1ccccc1 (mixture of isomers) | 30.3 | Non-Toxic | – | – | Activity [10]: Active; Activity [11]: Active |
| CC(C)C(NC(=O)[C@@H]1C[C@@H](n2nncc2C(N)=O)CN1C(=O)[C@@H](NC(=O)OC(C)(C)C)C(C)(C)C)P(=O)(Oc1ccccc1)Oc1ccccc1 (mixture of isomers) | – | Non-Toxic | – | – | Activity [10]: Active; Activity [11]: Active |
| CC(C)C(NC(=O)[C@@H]1C[C@@H](O)CN1C(=O)[C@@H](NC(=O)OC(C)(C)C)C(C)(C)C)P(=O)(Oc1ccccc1)Oc1ccccc1 (mixture of isomers) | 14.2 | – | Non-Toxic | < 30 | – |
| CC(C)C(NC(=O)[C@@H]1CCCCN1C(=O)[C@@H](NC(=O)OC(C)(C)C)C(C)(C)C)P(=O)(Oc1ccccc1)Oc1ccccc1 (mixture of isomers) | 81.8 | – | Non-Toxic | < 30 | viability at 24 h, 100 µM [12]: 50%; Activity [4]: Active; Activity [13]: Non-Toxic; Activity [6]: Active |
